Holding throughout (format): functional
Assay [1] concerns Rattus norvegicus. The experiment in a line: Antioxidant activity against CCl4-induced oxidative hepatic injury Wistar albino rat model assessed as effect on liver cytosolic catalase activity per mg protein at 100 mg/kg, ip for 7 consecutive days prior to CCL4 challenge measured 24 hrs post CCl4 challenge (reference value: 218.25 +/-11.43 U/mg protein). The settings on record: route intraperitoneal.

The test system of assay [2] is Rattus norvegicus. Description: Antioxidant activity against CCl4-induced oxidative hepatic injury Wistar albino rat model assessed as effect on liver cytosolic GSH-Px activity per mg protein at 100 mg/kg, ip for 7 consecutive days prior to CCL4 challenge measured 24 hrs post CCl4 challenge (reference value: 0.27 +/-0.01 U/mg protein). The settings on record: route intraperitoneal.

Assay [3] has as its system Rattus norvegicus. The experiment in a line: Antioxidant activity against CCl4-induced oxidative hepatic injury Wistar albino rat model assessed as effect on liver cytosolic SOD activity per mg protein at 100 mg/kg, ip for 7 consecutive days prior to CCL4 challenge measured 24 hrs post CCl4 challenge (reference value: 5.42 +/-0.29 U/mg protein). The settings on record: route intraperitoneal. Put shortly: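 Wistar albino rats (100–150 g), 7 per group, dosed i.p. at 100 mg/kg/day for 7 days. Then CCl4 in olive oil (1:1) i.p. at 0.6 mL/kg. Liver taken 24 h later, homogenized in 1.15% KCl-10 mM phosphate/EDTA pH 7.4, cytosol obtained by sequential centrifugation. SOD read as the rate of cytochrome C reduction at 550 nm over 5 min (xanthine/xanthine oxidase, KCN, deoxycholate). Units/mg Lowry protein.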

Assay [4] has as its system Radical scavenging activity. Description: Antioxidant activity assessed as DPPH radical scavenging activity at 300 uM after 30 mins by spectrophotometry. Put shortly: (§1)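 Wistar-independent cell-free assay: 5 µl sample in 96% ethanol (solutions 0.5, 1.0, 2.0, 4.0, 8.0, 12.0 mM before mixing) added to 195 µl DPPH in 96% ethanol (solution labelled […]). Incubated 30 min at 25 °C, then A518 read. %AA = (A_DPPH − A_sample)/(A_DPPH − A_ethanol)×100. Triplicates averaged. IC50 from linear regression of mean %AA against concentration. Resveratrol positive control.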

The test system of assay [5] is Radical scavenging activity. The experiment in a line: Antioxidant activity assessed as DPPH radical scavenging activity at 200 uM after 30 mins by spectrophotometry. The procedure, abridged: as §1
For orientation: DPPH is a stable violet radical that fades when it is reduced.

For assay [6], the system named is Radical scavenging activity. The experiment in a line: Antioxidant activity assessed as DPPH radical scavenging activity at 100 uM after 30 mins by spectrophotometry. The procedure, abridged:
as §1

In assay [7] the test system is Radical scavenging activity. The experiment in a line: Antioxidant activity assessed as DPPH radical scavenging activity at 50 uM after 30 mins by spectrophotometry. Put shortly: as §1
The subject of assay [8] is Radical scavenging activity. Description: Antioxidant activity assessed as DPPH radical scavenging activity at 25 uM after 30 mins by spectrophotometry. The procedure, abridged:
as §1

The subject of assay [9] is Radical scavenging activity. The experiment in a line: Antioxidant activity assessed as DPPH radical scavenging activity at 12.5 uM after 30 mins by spectrophotometry. Put shortly: as §1
For assay [10], the system named is Radical scavenging activity. Description: Antioxidant activity assessed as DPPH radical scavenging activity after 30 mins by spectrophotometry. Put shortly: as §1

Structures are written as SMILES.

As to `CC(=O)OC[C@H]1O[C@@H](NC(=S)N/N=C/c2ccc(N(C)C)cc2)[C@H](OC(C)=O)[C@@H](OC(C)=O)[C@H]1OC(C)=O`, the Activity was found to be 295 U/mg in the assay with Rattus norvegicus [1]; 0.71 U/mg in the assay on Rattus norvegicus [2]; 5.81 U/mg in the assay with Rattus norvegicus [3]; 78.5% in assay [4]; 74.5% in assay [5]; 68.2% in assay [6]. In addition, the figures for the Activity in assay [7], in assay [8] and in [9] were 48.9%, 30.9% and 14.3%, respectively. For the same compound, the IC50 (as a rule, the concentration that gives 50% inhibition) in [10] is 56 µM.
Regarding `CC(=O)OC[C@H]1O[C@@H](NC(=S)N/N=C/c2cccc([N+](=O)[O-])c2)[C@H](OC(C)=O)[C@@H](OC(C)=O)[C@H]1OC(C)=O`, the Activity in the assay on Rattus norvegicus [1] worked out at 361 U/mg; in the assay on Rattus norvegicus [2], 0.73 U/mg; in the assay on Rattus norvegicus [3] it was 9.01 U/mg; in assay [4], 51.2%; in [5], 38.3%; in [6], 26.3%. In addition, the Activity in assay [7] was found to be 19.6%; in [8], 13.7%; in assay [9], 7.05%. Further, in assay [10], the IC50 turned out to be 283 µM.
Consider `CC(=O)OC[C@H]1O[C@@H](NC(=S)N/N=C/c2ccc(C(C)C)cc2)[C@H](OC(C)=O)[C@@H](OC(C)=O)[C@H]1OC(C)=O`, for which the Activity in the assay with Rattus norvegicus [1] came to 391 U/mg; in the assay with Rattus norvegicus [2], 1.01 U/mg; in the assay with Rattus norvegicus [3] it was 9.92 U/mg; in assay [4], 24.5%; in [5] it was 18.1%; in assay [6], 15.1%. The Activity worked out at 9.65% in assay [7], 5.32% in [8] and 2.17% in assay [9]. In addition, the IC50 in [10] was more than 300 µM.
Consider `CC(=O)OC[C@H]1O[C@@H](NC(=S)N/N=C/c2ccc([N+](=O)[O-])cc2)[C@H](OC(C)=O)[C@@H](OC(C)=O)[C@H]1OC(C)=O`, for which the Activity is 352 U/mg in the assay on Rattus norvegicus [1]; 0.71 U/mg in the assay on Rattus norvegicus [2]; 8.79 U/mg in the assay with Rattus norvegicus [3]; 64.5% in assay [4]; 53.3% in assay [5]; 29.1% in [6]. For the same compound, the Activity in assay [7] is 18.5%; in assay [8] it was 11.3%; in assay [9], 6.11%. Also, the 50% inhibitory concentration (IC50) in assay [10] was found to be 210 µM.
As for `CC(=O)OC[C@H]1O[C@@H](NC(=S)N/N=C/c2ccc(Br)cc2)[C@H](OC(C)=O)[C@@H](OC(C)=O)[C@H]1OC(C)=O`, the Activity with Rattus norvegicus [1] turned out to be 389 U/mg; in the assay on Rattus norvegicus [2], 0.98 U/mg; in the assay with Rattus norvegicus [3], 9.95 U/mg; in assay [4] it was 44.3%; in assay [5] it was 35.4%; in assay [6], 23.5%. In addition, the Activity is 17.5% in [7], 9.04% in assay [8] and 5.38% in [9]. Further, the IC50 in assay [10] was more than 300 µM.
As for `Oc1ccc(/C=C/c2cc(O)cc(O)c2)cc1` [RESVERATROL], the Activity in the assay with Rattus norvegicus [1] amounted to 285 U/mg; in the assay on Rattus norvegicus [2], 0.35 U/mg; in the assay with Rattus norvegicus [3], 7.49 U/mg; in [4], 75.6%; in [5] it was 70.4%; in assay [6] it was 54%. Moreover, the Activity turned out to be 33.8% in [7], 22.6% in assay [8] and 9.13% in [9]. Also, the IC50 in assay [10] was determined as 94 µM.
On to `CC(=O)OC[C@H]1O[C@@H](NC(=S)N/N=C/c2ccc(C)cc2)[C@H](OC(C)=O)[C@@H](OC(C)=O)[C@H]1OC(C)=O`, for which the Activity in the assay with Rattus norvegicus [1] came to 354 U/mg; in the assay on Rattus norvegicus [2], 0.72 U/mg; in the assay with Rattus norvegicus [3] it was 8.82 U/mg; in assay [4], 65%; in [5], 53.3%; in [6], 32.8%. Also, the Activity in assay [7] came to 18.1%; in assay [8], 12.8%; in [9] it was 7.21%. The IC50 in assay [10] came to 206 µM.
Consider `CC(=O)OC[C@H]1O[C@@H](NC(=S)N/N=C/c2ccc(Cl)cc2)[C@H](OC(C)=O)[C@@H](OC(C)=O)[C@H]1OC(C)=O`, for which the Activity with Rattus norvegicus [1] was found to be 358 U/mg; in the assay on Rattus norvegicus [2], 0.7 U/mg; in the assay on Rattus norvegicus [3] it was 8.91 U/mg; in [4], 55.4%; in assay [5] it was 38.4%; in assay [6] it was 19.8%. In addition, the values for the Activity in [7], in assay [8] and in assay [9] were 17.6%, 10.1% and 7.15%, respectively. In assay [10], the 50% inhibitory concentration (IC50) amounted to 270 µM.
Regarding `CC(=O)OC[C@H]1O[C@@H](NC(=S)N/N=C/c2ccc(F)cc2)[C@H](OC(C)=O)[C@@H](OC(C)=O)[C@H]1OC(C)=O`, the Activity in the assay on Rattus norvegicus [1] worked out at 351 U/mg; in the assay with Rattus norvegicus [2] it was 0.69 U/mg; with Rattus norvegicus [3], 8.6 U/mg; in assay [4] it was 67.2%; in assay [5], 55.6%; in assay [6], 34.3%. For the same compound, the Activity in [7] turned out to be 17.1%; in assay [8], 13.3%; in assay [9] it was 8.51%. For the same compound, the IC50 in assay [10] came out at 197 µM.
Regarding `CCOc1cc(/C=N/NC(=S)N[C@@H]2O[C@H](COC(C)=O)[C@H](OC(C)=O)[C@H](OC(C)=O)[C@H]2OC(C)=O)ccc1O`, the Activity with Rattus norvegicus [1] was 284 U/mg; with Rattus norvegicus [2], 0.69 U/mg; in the assay on Rattus norvegicus [3], 6.45 U/mg; in [4] it was 69.2%; in [5], 68.3%; in [6], 59.4%. The values for the Activity in [7], in [8] and in assay [9] were 45.4%, 30.2% and 14.2%, respectively. In addition, the IC50 in assay [10] was determined as 71 µM.
Take `COc1cccc(/C=N/NC(=S)N[C@@H]2O[C@H](COC(C)=O)[C@H](OC(C)=O)[C@H](OC(C)=O)[C@H]2OC(C)=O)c1`: the Activity was determined as 362 U/mg with Rattus norvegicus [1]; 0.71 U/mg in the assay on Rattus norvegicus [2]; 8.89 U/mg with Rattus norvegicus [3]; 55.1% in [4]; 34% in assay [5]; 27.2% in assay [6]. Also, the results for the Activity in [7], in [8] and in assay [9] were 15.6%, 11.5% and 7.34%, respectively. For the same compound, in [10], the IC50 came out at 276 µM.
As to `COc1ccc(/C=N/NC(=S)N[C@@H]2O[C@H](COC(C)=O)[C@H](OC(C)=O)[C@H](OC(C)=O)[C@H]2OC(C)=O)cc1O`, the Activity in the assay on Rattus norvegicus [1] stood at 352 U/mg; with Rattus norvegicus [2], 0.59 U/mg; with Rattus norvegicus [3], 8.76 U/mg; in assay [4], 69.6%; in assay [5], 56.8%; in assay [6] it was 40.1%. For the same compound, the values for the Activity in [7], in assay [8] and in [9] were 28.2%, 17.4% and 8.16%, respectively. Also, the IC50 in assay [10] came out at 182 µM.
For `CC(=O)OC[C@H]1O[C@@H](NC(=S)N/N=C/c2ccc(O)cc2)[C@H](OC(C)=O)[C@@H](OC(C)=O)[C@H]1OC(C)=O`, the Activity stood at 332 U/mg with Rattus norvegicus [1]; 0.51 U/mg in the assay on Rattus norvegicus [2]; 8.24 U/mg in the assay on Rattus norvegicus [3]; 75.1% in assay [4]; 68.7% in assay [5]; 49.2% in assay [6]. For the same compound, the Activity came out at 33.3% in assay [7], 22.6% in assay [8] and 11.4% in assay [9]. In assay [10], the IC50 was found to be 108 µM.
With `COc1cc(/C=N/NC(=S)N[C@@H]2O[C@H](COC(C)=O)[C@H](OC(C)=O)[C@H](OC(C)=O)[C@H]2OC(C)=O)ccc1O`, the Activity with Rattus norvegicus [1] is 290 U/mg; in the assay on Rattus norvegicus [2], 0.37 U/mg; in the assay on Rattus norvegicus [3], 6.57 U/mg; in assay [4], 74%; in assay [5], 71.2%; in assay [6], 60.3%. The Activity in [7] is 45.6%; in assay [8], 27.1%; in assay [9] it was 9.45%. In addition, the IC50 in [10] amounted to 75 µM.

Values taken from ChEMBL document CHEMBL2321718, “Antioxidant activities of thiosemicarbazones from substituted benzaldehydes and N-(tetra-O-acetyl-β-D-galactopyranosyl)thiosemicarbazide” (Eur J Med Chem, 2013).
